Experimental data published in ChEMBL document CHEMBL5550111, “Design, synthesis and biological evaluation of aryloxy thiophosphoramidate triesters of anticancer nucleoside analogues” (Bioorg Med Chem, 2024).

What was measured:
HepG2 [1] = experiment: Cytotoxicity against human HepG2 cells assessed as inhibition of cell viability incubated for 72 hrs by MTS assay; format: functional, cell-based; details: HepG2, 72 h
How it was run: (§1)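 Cells seeded at 0.5 to 100 × 10^3 per well the day before treatment, then exposed for 72 h to 9 serial concentrations (3.16-fold dilutions, top 198 μM), in duplicate. MTS added for a final 4 h at 37 °C and absorbance read. IC50 is the concentration giving 50% loss of viability. MI% is the maximum inhibition over the tested range.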

PC-3 [2] = experiment: Cytotoxicity against human PC-3 cells assessed as inhibition of cell viability incubated for 72 hrs by MTS assay; format: functional, cell-based; details: PC-3, 72 h; how it was run: as §1
HT-29 [3] = experiment: Cytotoxicity against human HT-29 cells assessed as maximum inhibition of cell viability upto 198 uM incubated for 72 hrs by MTS assay relative to control; format: functional; details: up to 198 µM
How it was run: (§2)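 Cells seeded at 0.5 to 100 × 10^3 per well the day before drug addition, then exposed to compound for 72 h. MTS added afterwards, with a further 4 h at 37 °C, and absorbance read. Tested in duplicate at 9 serial 3.16-fold dilutions, top concentration 198 μM. MI% is the maximum inhibition of viability across the tested range.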

BXPC-3 [4] = experiment: Cytotoxicity against human BXPC-3 cells assessed as inhibition of cell viability incubated for 72 hrs by MTS assay; format: functional, cell-based; details: BXPC-3, 72 h; how it was run: as §1
SK-MES-1 [5] = experiment: Cytotoxicity against human SK-MES-1 cells assessed as inhibition of cell viability incubated for 72 hrs by MTS assay; format: functional, cell-based; details: SK-MES-1, 72 h; how it was run: as §1
MDA-MB-231 [6] = experiment: Cytotoxicity against human MDA-MB-231 cells assessed as maximum inhibition of cell viability upto 198 uM incubated for 72 hrs by MTS assay relative to control; format: functional; details: up to 198 µM; how it was run: as §2
PANC-1 [7] = experiment: Cytotoxicity against human PANC-1 cells assessed as maximum inhibition of cell viability upto 198 uM incubated for 72 hrs by MTS assay relative to control; format: functional; details: up to 198 µM; how it was run: as §2
A2780 [8] = experiment: Cytotoxicity against human A2780 cells assessed as maximum inhibition of cell viability upto 198 uM incubated for 72 hrs by MTS assay relative to control; format: functional; details: up to 198 µM; how it was run: as §2
[9] = Cytotoxicity against human T24/83 cells assessed as inhibition of cell viability incubated for 72 hrs by MTS assay; format: functional, cell-based; details: T24/83, 72 h; how it was run: as §1
OVCAR-3 [10] = experiment: Cytotoxicity against human OVCAR-3 cells assessed as maximum inhibition of cell viability upto 198 uM incubated for 72 hrs by MTS assay relative to control; format: functional; details: up to 198 µM; how it was run: as §2
BXPC-3 [11] = experiment: Cytotoxicity against human BXPC-3 cells assessed as maximum inhibition of cell viability upto 198 uM incubated for 72 hrs by MTS assay relative to control; format: functional; details: up to 198 µM; how it was run: as §2
HT-29 [12] = experiment: Cytotoxicity against human HT-29 cells assessed as inhibition of cell viability incubated for 72 hrs by MTS assay; format: functional, cell-based; details: HT-29, 72 h; how it was run: as §1
HepG2 [13] = experiment: Cytotoxicity against human HepG2 cells assessed as maximum inhibition of cell viability upto 198 uM incubated for 72 hrs by MTS assay relative to control; format: functional; details: up to 198 µM; how it was run: as §2
PANC-1 [14] = experiment: Cytotoxicity against human PANC-1 cells assessed as inhibition of cell viability incubated for 72 hrs by MTS assay; format: functional, cell-based; details: PANC-1, 72 h; how it was run: as §1
MDA-MB-231 [15] = experiment: Cytotoxicity against human MDA-MB-231 cells assessed as inhibition of cell viability incubated for 72 hrs by MTS assay; format: functional, cell-based; details: MDA-MB-231, 72 h; how it was run: as §1
A2780 [16] = experiment: Cytotoxicity against human A2780 cells assessed as inhibition of cell viability incubated for 72 hrs by MTS assay; format: functional, cell-based; details: A2780, 72 h; how it was run: as §1
MIA PaCa-2 [17] = experiment: Cytotoxicity against human MIA PaCa-2 cells assessed as inhibition of cell viability incubated for 72 hrs by MTS assay; format: functional, cell-based; details: MIA PaCa-2, 72 h; how it was run: as §1
RT112/84 [18] = experiment: Cytotoxicity against human RT112/84 cells assessed as maximum inhibition of cell viability upto 198 uM incubated for 72 hrs by MTS assay relative to control; format: functional; details: up to 198 µM; how it was run: as §2
COLO 205 [19] = experiment: Cytotoxicity against human COLO 205 cells assessed as inhibition of cell viability incubated for 72 hrs by MTS assay; format: functional, cell-based; details: COLO 205, 72 h; how it was run: as §1
OVCAR-3 [20] = experiment: Cytotoxicity against human OVCAR-3 cells assessed as inhibition of cell viability incubated for 72 hrs by MTS assay; format: functional, cell-based; details: OVCAR-3, 72 h; how it was run: as §1
SK-MES-1 [21] = experiment: Cytotoxicity against human SK-MES-1 cells assessed as maximum inhibition of cell viability upto 198 uM incubated for 72 hrs by MTS assay relative to control; format: functional; details: up to 198 µM; how it was run: as §2
RT112/84 [22] = experiment: Cytotoxicity against human RT112/84 cells assessed as inhibition of cell viability incubated for 72 hrs by MTS assay; format: functional, cell-based; details: RT112/84, 72 h; how it was run: as §1
MIA PaCa-2 [23] = experiment: Cytotoxicity against human MIA PaCa-2 cells assessed as maximum inhibition of cell viability upto 198 uM incubated for 72 hrs by MTS assay relative to control; format: functional; details: up to 198 µM; how it was run: as §2
PC-3 [24] = experiment: Cytotoxicity against human PC-3 cells assessed as maximum inhibition of cell viability upto 198 uM incubated for 72 hrs by MTS assay relative to control; format: functional; details: up to 198 µM; how it was run: as §2
COLO 205 [25] = experiment: Cytotoxicity against human COLO 205 cells assessed as maximum inhibition of cell viability upto 198 uM incubated for 72 hrs by MTS assay relative to control; format: functional; details: up to 198 µM; how it was run: as §2

C[C@H](NP(=O)(OC[C@H]1O[C@@H](n2ccc(N)nc2=O)C(F)(F)[C@@H]1O)Oc1ccccc1)C(=O)OCc1ccccc1 (stereo not given in full) [FOSGEMCITABINE PALABENAMIDE]
IC50 (HepG2 [1]): 1.16 µM | IC50 (PC-3 [2]): 1.09 µM | Imax (HT-29 [3]): 64% | IC50 (BXPC-3 [4]): 0.33 µM | IC50 (SK-MES-1 [5]): 0.11 µM | Imax (MDA-MB-231 [6]): 71% | Imax (PANC-1 [7]): 45% | Imax (A2780 [8]): 76% | IC50 [9]: 0.05 µM | Imax (OVCAR-3 [10]): 16% | Imax (BXPC-3 [11]): 64% | IC50 (HT-29 [12]): 0.48 µM | Imax (HepG2 [13]): 57% | IC50 (PANC-1 [14]): 3.96 µM | IC50 (MDA-MB-231 [15]): 1 µM | IC50 (A2780 [16]): 0.27 µM | IC50 (MIA PaCa-2 [17]): 0.12 µM | Imax (RT112/84 [18]): 79% | IC50 (COLO 205 [19]): 1.82 µM | IC50 (OVCAR-3 [20]): 119 µM | Imax (SK-MES-1 [21]): 79% | IC50 (RT112/84 [22]): 0.11 µM | Imax (MIA PaCa-2 [23]): 69% | Imax (PC-3 [24]): 65% | Imax (COLO 205 [25]): 72%
